In ChEMBL document CHEMBL1137542, “Probing multivalent carbohydrate-lectin interactions by an enzyme-linked lectin assay employing covalently immobilized carbohydrates” (Bioorg Med Chem, 2007):

Legend:
Triticum aestivum [1] = assay: Inhibition of binding of HRP labeled WGA to immobilized porcine stomach […] relative to N-acetyl-glucosamine
Procedure, shortened: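 IC50 measured in the PSM-coated ELLA (WGA-HRP 1 μg mL⁻¹ final, 60 min pre-incubation with inhibitor, 90 min at 37 °C, ABTS read at 405 nm, duplicate). Relative potency β is the GlcNAc IC50 divided by the ligand IC50, with GlcNAc set to β = 1.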

[2] = Inhibition of binding of HRP labeled WGA to immobilized porcine stomach […]; parameters: species or system Triticum aestivum
Procedure, shortened: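 Plates coated overnight at room temperature with porcine stomach mucin (4.12 μg mL⁻¹ in PBS, pH 7.3), then blocked with 1% BSA, 90 min at 37 °C. WGA-HRP (1 μg mL⁻¹ final) pre-incubated 60 min at 37 °C with serially diluted inhibitor, then 90 min at 37 °C on plates. ABTS/H₂O₂ read-out at pH 4.0, 30 min, stopped with H₂SO₄, A405. IC50 from % inhibition curves, duplicate.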

Triticum aestivum [3] = assay: Inhibition of binding of HRP labeled WGA to immobilized N-acetyl-glucosamine relative to N-acetyl-glucosamine
Procedure, shortened: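 IC50 values come from the covalently immobilized GlcNAc ELLA (thiourea-linked spacer GlcNAc, WGA-HRP 1 μg mL⁻¹, 37 °C incubations, ABTS read at 405 nm, duplicate). β expresses potency relative to GlcNAc, with GlcNAc set to β = 1.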

[4] = Inhibition of binding of HRP labeled WGA to immobilized N-acetyl-glucosamine; parameters: species or system Triticum aestivum
Procedure, shortened: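 Covalent GlcNAc surface: amino plates activated with 0.5% 1,4-phenylene diisothiocyanate in DMSO for 3 h, then treated overnight with 1 mM spacer-linked GlcNAc amine at pH 10.1. Blocking was 1% BSA. WGA-HRP (1 μg mL⁻¹ final) was pre-incubated with inhibitor dilutions for 60 min at 37 °C, then incubated on the plates for 90 min at 37 °C. ABTS/H₂O₂ read at 405 nm. IC50 from % inhibition, duplicate.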

| SMILES | Activity (Triticum aestivum [1]) | IC50 [2] [mM] | Activity (Triticum aestivum [3]) | IC50 [4] [µM] |
| --- | --- | --- | --- | --- |
| CC(=O)N[C@H]1[C@H](OC/C=C\COC(=O)NCc2ccccc2)O[C@H](CO)[C@@H](O)[C@@H]1O | 10 | 100 |  |  |
| CC(=O)N[C@H]1[C@H](OC/C=C\COC(=O)NCCN(CCNC(=O)OC/C=C\CO[C@@H]2O[C@H](CO)[C@@H](O)[C@H](O)[C@H]2NC(C)=O)CCNC(=O)OC/C=C\CO[C@@H]2O[C@H](CO)[C@@H](O)[C@H](O)[C@H]2NC(C)=O)O[C@H](CO)[C@@H](O)[C@@H]1O | 40 | 25 | 420 | 0.055 |
| C=CCO[C@@H]1O[C@H](CO)[C@@H](O)[C@H](O)[C@H]1NC(C)=O | 3.6 | 280 | 2.3 | 10 |
| CCCNC(=O)OC/C=C\CO[C@@H]1O[C@H](CO)[C@@H](O)[C@H](O)[C@H]1NC(C)=O | 4.2 | 240 |  |  |
| CC(=O)N[C@H]1[C@H](OC/C=C\COC(=O)NCc2cccc(CNC(=O)OC/C=C\CO[C@@H]3O[C@H](CO)[C@@H](O)[C@H](O)[C@H]3NC(C)=O)c2)O[C@H](CO)[C@@H](O)[C@@H]1O | 50 | 20 |  |  |
| CC(=O)N[C@H]1[C@H](OC/C=C\COC(=O)NCc2ccc(CNC(=O)OC/C=C\CO[C@@H]3O[C@H](CO)[C@@H](O)[C@H](O)[C@H]3NC(C)=O)cc2)O[C@H](CO)[C@@H](O)[C@@H]1O | 67 | 15 | 260 | 0.088 |
| CC(=O)N[C@H]1[C@H](OC/C=C\COC(=O)NCCCOCCOCCOCCCNC(=O)OC/C=C/CO[C@@H]2O[C@H](CO)[C@@H](O)[C@H](O)[C@H]2NC(C)=O)O[C@H](CO)[C@@H](O)[C@@H]1O | 13 | 75 | 80 | 0.288 |
| CC(=O)N[C@@H]1[C@@H](O)[C@H](O)[C@@H](CO)O[C@H]1O [N-ACETYLGLUCOSAMINE] | 1 | 1000 |  | 23 |
| CC(=O)N[C@H]1[C@H](OC/C=C\COC(=O)NCCCOCCCCOCCCNC(=O)OC/C=C\CO[C@@H]2O[C@H](CO)[C@@H](O)[C@H](O)[C@H]2NC(C)=O)O[C@H](CO)[C@@H](O)[C@@H]1O | 17 | 60 |  |  |
| CC(=O)N[C@H]1[C@H](OC/C=C\CO)O[C@H](CO)[C@@H](O)[C@@H]1O | 2 | 500 | 1.9 | 12 |
| CC(=O)N[C@H]1[C@H](OC/C=C\COC(=O)NCCNCCNC(=O)OC/C=C\CO[C@@H]2O[C@H](CO)[C@@H](O)[C@H](O)[C@H]2NC(C)=O)O[C@H](CO)[C@@H](O)[C@@H]1O | 25 | 40 |  |  |
